The list is not random: actives were taken first. Their share in the collection is about 1.4%.
SUMO HTRF inh: inhibitors of human SUMOylation (UBC9); 0.36% of 290,000 active; P63279; HTRF SUMOylation assay, SAE1/SAE2 + UBC9, in vitro; inhibition, % at 35 µM; in the data active = inhibition above about 50%, passing the limit was not always enough
Target sequence (P63279 whole entry, looked up): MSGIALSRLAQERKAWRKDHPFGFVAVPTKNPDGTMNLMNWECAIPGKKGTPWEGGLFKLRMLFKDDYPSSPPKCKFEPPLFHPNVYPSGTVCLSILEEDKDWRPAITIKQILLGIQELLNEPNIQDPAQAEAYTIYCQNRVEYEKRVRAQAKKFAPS
Apaf-1 inh: blocks human Apaf-1 apoptosome activity; O14727; reconstituted apoptosome caspase-3 activity, DEVD-Rh110 fluorescence; inhibition, % at 20 µM; 0.71% of 330,000 active; active = inhibition of at least 40% at 20 µM;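 note: plate controls were DMSO wells for no effect and DEVD-CHO caspase inhibitor wells for full effect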
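detection = Rh110 fluorescence intensity | test system = biochemical Apaf-1 apoptosome reconstitution | also added = cytochrome c and DEVD-Rh110 substrate | schedule = 30 min plus 50 min, RT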
GSTO1 inh: blocks human GSTO1 in RBBP9 counter-screen. P78417. recombinant GSTO1, activity-based probe fluorescence polarization. inhibition, % at 5.96 µM. 1.1% of 300,000 active. AID 1974;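 active = inhibition above the campaign mean inhibition plus 3 SD, cut at about 35% in these data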;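 note: 0% = GSTO1-1 with DMSO and 100% = wells lacking GSTO1-1 enzyme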
Target sequence (P78417 whole entry, looked up): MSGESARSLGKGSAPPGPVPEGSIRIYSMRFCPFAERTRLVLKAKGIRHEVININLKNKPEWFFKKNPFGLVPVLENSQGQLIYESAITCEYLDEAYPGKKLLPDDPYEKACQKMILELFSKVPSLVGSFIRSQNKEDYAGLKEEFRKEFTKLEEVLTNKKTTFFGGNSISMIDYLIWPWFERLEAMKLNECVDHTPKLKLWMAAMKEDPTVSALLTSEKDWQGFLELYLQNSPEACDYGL
HKDC1 inh: blocks human hexokinase HKDC1 activity. Q2TB90. 0.16% of 340,000 active. inhibition, % at 20 µM. recombinant HKDC1, G6PDH/diaphorase resazurin coupled fluorescence;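 active = inhibition above about 35% when tested at 20 µM, limit read from the data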;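 note: plate controls were DMSO wells with enzyme for no effect and DMSO wells lacking enzyme for full effect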
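System: Recombinant HKDC1 hexokinase | Amount: HKDC1 at 5 µg/mL | Reagent: Glucose with 1 mM ATP | Doses: Single 20 µM dose | Incubation: Reaction time 90 min, room temperature, protected from light | Signal: Coupled resazurin fluorescence, excitation 525 nm, emission 613 nm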
DTT redox prof: compounds producing H2O2 with reducing agent – biochemical, NIH compound library profiling, artefact control for MLSCN library redox annotation, primary screen. DTT-dependent redox cycling H2O2, phenol red/HRP absorbance; 100% = 100 µM peroxide control, 0% = buffer. 0.03% of 200,000 active. AID 878. activation, % at 10 µM;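 active = activation of at least 50% relative to the plate's high and low controls in the primary single-dose screen; inactive = activation below 50%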;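 note: compound incubated with DTT at 0.8 mM final as the reducing agent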
GSTO1 inh conf: GSTO1 (human) inhibition, confirmation; shares compounds with GSTO1 inh; recombinant GSTO1, probe fluorescence polarization; inhibition, % at 5.96 µM; 54% of 2,400 active; AID 2176;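 active = inhibition above the primary screen's cutoff, its mean inhibition plus 3 SD, cut at about 35% in these data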;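 note: loss of polarization as inhibitors block binding of rhodamine sulfonate ester activity probe; 0% = GSTO1 with DMSO and 100% = wells lacking GSTO1 enzyme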
GSTO1 recomb ABPP: inhibitors of recombinant human GSTO1; shares compounds with GSTO1 inh; gel ABPP SE-Rh probe fluorescence; inhibition, % at 1 µM; 30% of 130 active; AID 463110;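 active = inhibition of the enzyme GSTO1 above about 75%, limit read from the data; inactive = inhibition below that limit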
An asterisk follows results filed as active; · = not tested or not shown.

SMILES | SUMO HTRF inh | Apaf-1 inh | GSTO1 inh | HKDC1 inh | DTT redox prof | GSTO1 inh conf | others
O=C(O)C1Sc2[nH]c(=O)sc2C2c3ccc(O)cc3OC(=O)C12 (configuration not stated) | 39 | 22 | 5 | 1 | 11 | ·
O=C(O)c1cccc(O)c1O | · | -4 | 7 | -6 | · | ·
Oc1ccc(-c2csc(Nc3cccc4ccccc34)n2)cc1O | 34 | 20 | 62* | 13 | · | 5
CN(Cc1ccc(Cl)cc1)C(=O)c1ccc(S(=O)(=O)NCc2ccco2)cc1 | · | -1 | · | 9 | · | ·
COC(=O)CCCC1=CC2=C(c3ccccc3)C(=O)C(C)(OC(=O)C3CCCC3)C(=O)C2=CN1CCCCO (configuration not stated) | 32 | 16 | 45* | 13 | · | 19
Cc1cccc(NS(=O)(=O)c2ccc(C)c(C(=O)NCc3ccccn3)c2)c1 | · | 4 | · | -8 | · | ·
Cc1nnc(N/N=C/c2ccccc2O)n1N | 20 | 10 | 72* | -14 | -2 | 32
Cc1[nH]n(-c2ccccc2)c(=O)c1C(c1ccc(O)c([N+](=O)[O-])c1)c1c(C)[nH]n(-c2ccccc2)c1=O | · | 87* | 59* | 12 | -4 | 47*
Cc1ccc(N2CC(C(=O)Nc3ccc(S(=O)(=O)Nc4ncccn4)cc3)CC2=O)cc1C (configuration not stated) | 5 | -7 | 1 | -2 | · | ·
Cc1cc2cc(CCNC(=O)CCCc3ccccc3)c(=O)[nH]c2cc1C | · | 7 | 0 | 23 | · | ·
CC/C(=N\Nc1ccnc2cc(Cl)ccc12)c1ccc(O)cc1 | -6 | 2 | -4 | 2 | · | ·
Cc1cc(C)c[n+](-c2nc3ccccc3nc2C(=C=[N-])C#N)c1 | 11 | 8 | 45* | -13 | -1 | 29
C#CCOCCOCCOCCNc1nc(N2CCN(C(=O)Cn3cc(CCCN=C(N)N)nn3)CC2)nc(N2CCN(C(=O)[C@H]([C@@H](C)CC)n3cc(CCCCN)nn3)CC2)n1 | · | 8 | 0 | -11 | · | ·
O=[N+]([O-])c1ccc2[nH]c(O)c(N=NC(=S)NCC3CCCO3)c2c1 (configuration not stated) | -16 | -17 | 40* | 4 | 0 | 45*
O=S(=O)(c1ccccc1)c1cc(O)ccc1O | 11 | -1 | 64* | 19 | 0 | 9
O=c1cc(-c2ccc(O)c(O)c2)oc2cc(O)cc(O)c12 | -6 | 8 | 50* | 7 | · | 47*
O=C(NCc1ccccc1)[C@]1(C(F)(F)F)C[C@H](CCc2ccccc2)CCCO1 | · | 3 | 8 | -4 | · | ·
O=c1oc(-c2cccs2)nc2sc3c(c12)CCCC3 | 26 | -20 | -1 | -7 | 0 | ·
O=C1/C(=C/c2ccc(C(=O)O)cc2)CCC/C1=C\c1ccc(C(=O)O)cc1 | 22 | -10 | -3 | -1 | · | ·
COc1cc2c(cc1OC)C1=C(C#N)CC/C(=N\S(=O)(=O)c3ccccc3)N1CC2 | -7 | 20 | -1 | 11 | -2 | ·
CCC1(c2ccccc2)NC(=O)N(CC(=O)NCC2COc3ccccc3O2)C1=O (configuration not stated) | · | 2 | · | 0 | · | ·
COc1ccccc1-c1sc2cc3c(cc2c1-c1ccc(OCCN2CCOCC2)cc1)OCO3 | · | 23 | · | 5 | · | ·
O=S1(=O)c2cccc3cccc(c23)N1CCBr | 15 | 11 | 45* | 13 | · | 51*
CCOc1ccccc1OCC(=O)OCC(=O)c1c(C)[nH]c2ccccc12 | · | 16 | 4 | 0 | · | ·
O=C(Nc1ccccc1)c1nn(-c2ccccc2)c(=O)cc1C(F)(F)F | 13 | -18 | 9 | 3 | 2 | ·
SMILES | SUMO HTRF inh | Apaf-1 inh | GSTO1 inh | HKDC1 inh | DTT redox prof | GSTO1 inh conf | others
O=C(NCc1ccccc1)c1c(Cl)nc(Cl)c(Cl)c1Cl | -8 | 2 | 41* | -2 | · | 58*
Cn1[nH]c(CSc2ccc(Cl)cc2)cc1=O | 16 | 18 | 59* | -9 | -1 | 14
Oc1ccc(/C=N/Nc2ccnc3cc(Cl)ccc23)cc1O | -14 | 5 | 38* | -3 | · | 7
COc1ccc2c(c1)CCc1c(C(=O)N3CCOCC3)noc1-2 | 2 | -15 | 3 | -10 | 0 | ·
Cc1ccc(Cl)cc1NC(=O)CCC(=O)O | 12 | -16 | 64* | -5 | · | 7
O=C(N1CCc2[nH]c3ccccc3c2C1)C(F)(F)F | -10 | -10 | 88* | 6 | · | 7
c1ccc(CCCOCCC2CO2)cc1 (configuration not stated) | -2 | 1 | 96* | · | · | 94* | GSTO1 recomb ABPP=60
CCn1c(-c2ccccc2Cl)nn(CC(=O)Nc2cc(Cl)ccc2Cl)c1=S | 22 | 10 | 38* | 0 | -4 | 21
COc1ccc(-c2cc(N3CCCC3)n3ncnc3n2)cc1 | 14 | 8 | 5 | 0 | 2 | ·
COc1ccc(NC(=S)NC(NC(=O)c2ccccc2Cl)C(Cl)(Cl)Cl)c([N+](=O)[O-])c1 (configuration not stated) | -17 | 4 | -12 | -1 | -1 | ·
O=c1cc(-c2ccc(Cl)cc2)[nH][nH]1 | 24 | 7 | 49* | -3 | 2 | 10
O=C(Nc1cc([N+](=O)[O-])ccc1N1CCCC1)c1cccs1 | -10 | 4 | 1 | -2 | · | ·
O=c1c(-c2ccc([N+](=O)[O-])cc2)coc2c(O)c(O)ccc12 | 0 | -2 | 53* | 7 | · | 25
CCOC(=O)N1CCc2[nH]c3ccc(C)cc3c2C1 | -8 | 9 | 8 | 6 | 0 | ·
CCC(=O)OCCNc1cc(Sc2nccn2C)c2nonc2c1[N+](=O)[O-] | 53 | · | -9 | 10 | 1 | ·
Cc1ccc(N2CCCC2=O)cc1S(=O)(=O)N1CCOCC1 | -1 | -7 | -3 | 0 | · | ·
O=C(NCCN1CCOCC1)NC1(C(F)(F)F)Oc2ccc(Cl)cc2O1 (configuration not stated) | 5 | · | 49* | -4 | 0 | 6
OC1CC2CCC(C1)N2CCCN1c2ccccc2Sc2ccc(Cl)cc21 (configuration not stated) | · | · | · | -5 | · | ·
COC(=O)c1cccc2c1NC(=O)C2=O | 13 | -1 | 51* | 9 | · | 1
Cc1c(O)ccc2cc(S(=O)(=O)c3ccccc3)c(=O)oc12 | 25 | 11 | 1 | 1 | · | ·
CCOc1cc(N2CCOCC2)c(OCC)cc1NC(=O)c1c(-c2ccccc2Cl)noc1C | -21 | 11 | 4 | 11 | 0 | ·
Cc1ccc(S(=O)(=O)N2CCN(C(=O)c3cc4c(s3)CCCC4)CC2)cc1 | · | 25 | · | 5 | · | ·
COc1ccc(OC)c(CCNC(=O)CCc2nnc3ccc(N4CCOCC4)nn23)c1 | -5 | 6 | -1 | -1 | · | ·
CCN(Cc1ccc(OC)c(F)c1)C(=O)CCl | 9 | 4 | 98* | -3 | -1 | 101* | GSTO1 recomb ABPP=47
O=[N+]([O-])c1cccc(N(CC2CO2)S(=O)(=O)c2ccccc2)c1 (configuration not stated) | 7 | 2 | 101* | 2 | · | 98* | GSTO1 recomb ABPP=50
COc1cc(/C=C2\SC(N)=NC2=O)ccc1OCC(=O)Nc1ccc(C)cc1 | 48 | 4 | 8 | 2 | 1 | ·
CCn1c2ccccc2c2nc3ccccc3nc21 | 15 | 7 | 0 | 12 | 2 | ·
O=c1c2ccccc2[nH]c2ccc(O)cc12 | 18 | -23 | 46* | 9 | · | 21
O=C(NCc1ccccn1)Nc1ccccc1C(F)(F)F | -5 | -2 | 2 | -8 | · | ·

From PubChem
